Published values from different studies.
Each line is one published result; the experiments were not run side by side.
Target: cGMP-dependent protein kinase 2 (PRKG2, Homo sapiens, UniProt Q13237)

| SMILES | effect on | action | method | concentration | endpoint | result |
| --- | --- | --- | --- | --- | --- | --- |
| CC(C)(C)c1nc(-c2cccc(NS(=O)(=O)c3c(F)cccc3F)c2F)c(-c2ccnc(N)n2)s1 | enzyme activity | inhibitor | radiometric | 1 µM | remaining activity | 102% |
| CC(C)(O)[C@H]1CC[C@H](Nc2ccc3ncc(-c4cccc(C(F)(F)F)c4)n3n2)CC1 | enzyme activity | inhibitor |  | 1 µM | remaining activity | 93.7% |
| C[C@H](c1cccc(C#N)c1)n1cc(Cl)cc(C(N)=O)c1=N | cell-free assay |  | competition with immobilised ligand | 1 µM | remaining binding | 97% |
| Cc1ccc(NC(=O)c2ccc(CN3CCN(C)CC3)cc2)cc1Nc1nc(-c2cccnc2)cs1 | cell-free assay |  |  | 0.5 µM | remaining signal | 95.4% |
| Nc1ncnc2occ(-c3ccc(NC(=O)Nc4cc(C(F)(F)F)ccc4F)cc3)c12 | cell-free assay | inhibitor |  | 20 µM | remaining signal | 76% |
| O=C(Nc1cccnn1)N1CCC(=Cc2cccc(Oc3ccc(C(F)(F)F)cn3)c2)CC1 | cell-free assay |  | competition with immobilised ligand | 1 µM | remaining binding | 100% |
| Cc1sc(C(=O)NC2COC2)cc1-n1cc(NC(=O)Nc2c(F)cccc2Cl)cn1 | enzyme activity | inhibitor |  | 10 µM | remaining activity | 100% |
| C=CC(=O)Nc1cc(Nc2nccc(Nc3cc(Cl)c(F)cc3C(C)(C)O)n2)c(OC)cc1N1CC[C@@H](N(C)C)C1 | enzyme activity | inhibitor |  | 1 µM | inhibition | -8% |
| CN(C)C1CCN(CC#Cc2nn(C3CCCC3)c3nc(NCc4ccccc4)ncc23)C1 (stereo not shown) | enzyme activity | inhibitor | FRET | 10 µM | inhibition | 5% |
| COc1cc(Cl)c(C(=O)N[C@@H](CN[C@H]2CC[C@@H](N)CC2)Cc2ccc(C#N)cc2)cc1-c1ccc(CN[C@H](C)c2ccc(C)cc2)o1 | enzyme activity | inhibitor |  | 1 µM | remaining activity | 98% |
| Nc1nc(Nc2ccc(S(N)(=O)=O)cc2)nn1C(=O)c1c(F)cccc1F | cell-free assay |  |  | 0.5 µM | remaining signal | 92.2% |
| COc1cc2ncnc(Nc3ccc(Oc4ccccc4)c(C)c3C)c2cc1OC | enzyme activity | inhibitor |  | 1 µM | inhibition | 2% |
| COc1cccc(CNC(=O)c2nc3scc(COCc4ccc(C(=O)O)cc4)c3c(=O)[nH]2)c1 | cell-free assay |  | competition with immobilised ligand | 1 µM | remaining binding | 100% |
| C[C@H]1CCN(c2nccc(-c3cnn4ncccc34)n2)C1 | binding |  |  | 1 µM | remaining binding | 80% |
| Cc1cc(-n2nc(Cc3cc(F)cc(C(F)(F)F)c3)nc2C)ccc1C(N)=O | cell-free assay |  | competition with immobilised ligand | 1 µM | remaining binding | 86% |
| CN1CC(Oc2cnc(C#N)cc2-c2ccn3nc(NC(=O)C4CC4)cc3c2)C1 | enzyme activity | inhibitor |  | 1 µM | inhibition | 1% |
| CC1=C(C#N)[C@@H](c2ccc3[nH]nc(C)c3c2)C(C#N)=C(c2ccc(Cl)cc2)N1 | cell-free assay |  | competition with immobilised ligand | 1 µM | remaining binding | 100% |
| Cn1cnc(Br)c1C1=CN(c2ncnc3[nH]cnc23)CCS1 | enzyme activity | inhibitor | radiometric | 50 nM | inhibition | 43.1% |
| O=C1NC(=O)c2cc(Nc3ccc(F)cc3)c(Nc3ccc(F)cc3)cc21 | cell-free assay |  |  | 0.5 µM | remaining signal | 83.3% |
